PMC5306247 (European Journal of Drug Metabolism and Pharmacokinetics, 2016)
Values joined by “and” are separate entries in the source; they are usually repeats but may differ in a detail not shown here. Identical values can stand only once.

Experiments:
[1] = test system: platelet aggregation; conditions: cited from earlier work
[2] = Clinical pharmacokinetics of CLP and its metabolites in plasma; format: in vivo, patients (human)
Outline: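 Caucasian patients scheduled for PCI or coronarography got 75 mg daily for 7 days, fasting. On day 7, plasma was sampled at 0.5, 1, 2, 3, 4, 6, 12 and 24 h (44 patients) or at 0.5 and 2 h only (38). Plasma was spiked with piroxicam, acetonitrile-precipitated, filtered, dried and reconstituted for HPLC–MS/MS. Quantifiable ranges were parent 0.25–5, derivatized thiol metabolites 0.25–50 and main metabolite 50–10,000 ng/mL. Tmax was taken directly from measured concentrations.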

[3] = test system: CYP3A4; conditions: cited from earlier work
[4] = cited from earlier work
[5] = in vivo; cited from earlier work
[6] = test system: ADP-induced platelet aggregation; conditions: 75 mg CLP daily

COC(=O)C(c1ccccc1Cl)N1CCC(S)C(=CC(=O)O)C1 (stereo not drawn) [H4]
antiaggregation properties [1]: exhibits antiaggregation properties

O=C(O)[C@H](c1ccccc1Cl)N1CCc2sccc2C1 [CLPM]
time after CLP administration up to which concentrations were quantifiable ([2]; patients, 75 mg CLP daily, day 7, plasma): up to 24 h

COC(=O)[C@H](c1ccccc1Cl)N1CCC(S)/C(=C\C(=O)O)C1 (stereo partly drawn) [H3]
antiaggregation properties [1]: only H4 exhibits antiaggregation properties

COC(=O)[C@H](c1ccccc1Cl)N1CCC2SC(=O)C=C2C1 (stereo partly drawn) [2-oxo-CLP]
share of 2-oxo-CLP transformed into the thiol entities by CYP3A4 [3]: ~40% and 39.8%

COC(=O)[C@H](c1ccccc1Cl)N1CCc2sccc2C1 [CLP, Clopidogrel]
patients treated with CLP who respond poorly to the drug [4]: 5–50% | share of absorbed drug undergoing bioactivation pathway to thiol metabolite [5]: Approximately 15% | median AUCagr for wt/wt genotype versus heterozygotes ([6]; samples 2–3 h after administration, p = 0.484): lower | classification of patients by response to CLP ([6]; threshold for CLP resistance AUCagr above 486 AU*min): Almost all studied patients were classified as responders | Tmax ([2]; human, plasma, oral, 75 mg): 1 h
